Series [1] is described as follows: Growth inhibition of African green monkey COS7 cells at 50 uM after 72 hrs by crystal violet staining based assay. Type of series: cell-based, COS-7. As to conditions: chlorocebus aethiops; for inhibition at 72 h, 50 µM: COS7 cells, read-out: GI; for growth inhibition (GI): cos-7, 72 h, 50 µM. In outline:
(§1)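 Cells seeded in complete DMEM, LNCaP at 5×10⁴/well on poly-D-lysine-coated wells, COS-7 at 3×10⁴/well. After 24 h at 37 °C, compound added at 50 µM final (DMSO vehicle). Exposure 72 h, then PBS wash, fixation in 1% […]/PBS, crystal violet staining of chromatin, absorbance 590 nm. Biomass given as % of vehicle control; mean SD of at least two independent experiments.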

The nature of series [2]: (§2) Growth inhibition of human LNCAP cells expressing PPARgamma at 50 uM after 72 hrs by crystal violet staining based assay. Type of series: functional. As to conditions: read-out: GI. A digest of the protocol:
as §1

Series [3] concerns the target T1, Peroxisome proliferator-activated receptor gamma (Mus musculus, UniProt P37238).
T1 sequence (P37238 whole entry): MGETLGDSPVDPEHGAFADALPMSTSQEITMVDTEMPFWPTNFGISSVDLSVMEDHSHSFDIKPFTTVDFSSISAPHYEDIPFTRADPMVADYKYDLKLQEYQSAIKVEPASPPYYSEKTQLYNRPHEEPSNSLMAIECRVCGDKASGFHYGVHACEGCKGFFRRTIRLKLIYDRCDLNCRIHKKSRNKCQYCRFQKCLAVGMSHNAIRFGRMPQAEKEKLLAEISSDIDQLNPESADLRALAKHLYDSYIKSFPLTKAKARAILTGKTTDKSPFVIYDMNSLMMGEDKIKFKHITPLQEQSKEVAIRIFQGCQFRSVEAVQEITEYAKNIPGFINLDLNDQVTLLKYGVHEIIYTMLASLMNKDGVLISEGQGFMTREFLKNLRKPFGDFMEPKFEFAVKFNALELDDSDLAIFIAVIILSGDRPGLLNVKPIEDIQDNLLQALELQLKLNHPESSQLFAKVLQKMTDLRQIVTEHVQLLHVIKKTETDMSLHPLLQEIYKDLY
Kind of series: Full agonist activity at PPARgamma in mouse 3T3L1 preadipocytes assessed as increase in insulin induced adipocyte differentiation by measuring triglyceride accumulation at 1 uM after 9 days by Oil-Red O staining based assay. The format is cell-based. The note with it: 216 h. In outline: (§3)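 Postconfluent 3T3-L1 cells (DMEM, 10% FCS) differentiated over 9 days: 3 days with insulin (0.17 µM) plus dexamethasone (1 µM), 3 days with insulin (0.17 µM), then 3 days medium alone. Compound present throughout at 1 or 10 µM; DMSO vehicle. Day 9: PBS wash, Oil-Red O staining 1 h, dye extracted with 80% isopropanol, A515 read, expressed as ratio to vehicle; mean SD, three independent experiments.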

Series [4] has as its target T2, Peroxisome proliferator-activated receptor gamma (Homo sapiens) (UniProt P37231).
T2 sequence (whole entry): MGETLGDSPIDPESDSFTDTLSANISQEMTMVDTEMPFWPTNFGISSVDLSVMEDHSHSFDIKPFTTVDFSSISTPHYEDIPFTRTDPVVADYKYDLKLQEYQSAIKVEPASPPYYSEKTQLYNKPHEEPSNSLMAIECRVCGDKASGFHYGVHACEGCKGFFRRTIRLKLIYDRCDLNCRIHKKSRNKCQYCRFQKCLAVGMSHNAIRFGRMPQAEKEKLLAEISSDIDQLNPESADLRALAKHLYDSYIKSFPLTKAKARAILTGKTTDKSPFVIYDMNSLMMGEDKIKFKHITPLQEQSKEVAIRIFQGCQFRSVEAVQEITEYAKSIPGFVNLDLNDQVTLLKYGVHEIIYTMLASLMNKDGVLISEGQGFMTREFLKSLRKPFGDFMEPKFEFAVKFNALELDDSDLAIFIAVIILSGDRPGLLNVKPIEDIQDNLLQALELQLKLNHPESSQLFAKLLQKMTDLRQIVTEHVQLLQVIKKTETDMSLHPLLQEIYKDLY
In words: Intrinsic activity at Gal4 fused PPARgamma LBD (unknown origin) expressed in African green monkey COS7 cells after 42 hrs by luciferase assay relative to pioglitazone. Type of series: cell-based. As to conditions: COS-7. In outline:
(§4)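 COS-7 cells (10⁴/well, 24 h, 37 °C, 5% CO₂) transfected in serum-free medium with pGal5-TK-Luc, pGal4-hPPARγ-LBD and pRenilla-CMV (Lipofectamine 2000). After 4 h, compound or DMSO added across a concentration series. Dual-luciferase readout at 42 h, firefly normalized to Renilla. Maximal activation expressed as % of pioglitazone. Mean SD of three independent experiments, each run in triplicate.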

The target of series [5] is T3, Peroxisome proliferator-activated receptor gamma (Homo sapiens, UniProt P37231).
T3 sequence (P37231 whole entry): T2 sequence (whole entry)
In words: Transactivation at Gal4 fused PPARgamma LBD (unknown origin) expressed in African green monkey COS7 cells after 42 hrs by luciferase assay. Type of series: cell-based, COS-7.

Series [6] deals with T2, Peroxisome proliferator-activated receptor gamma (Homo sapiens). Kind of series: Intrinsic activity at Gal4 fused PPARgamma LBD (unknown origin) expressed in African green monkey COS7 cells at 20 uM after 42 hrs by luciferase assay relative to pioglitazone. As to conditions: COS-7. The format is cell-based. A digest of the protocol:
as §4

A further series relates to 3T3-L1. In words: Induction of triglyceride accumulation in insulin-stimulated mouse 3T3L1 preadipocytes at 10 uM after 9 days by Oil-Red O staining based assay relative to control.
The target of series [7] is T1, Peroxisome proliferator-activated receptor gamma. In words: Full agonist activity at PPARgamma in mouse 3T3L1 preadipocytes assessed as increase in insulin induced adipocyte differentiation by measuring triglyceride accumulation at 10 uM after 9 days by Oil-Red O staining based assay relative to control. Type of series: cell-based. As to conditions: 216 h. A digest of the protocol:
as §3

For a further series, the system named is LNCaP. The description is as §2. The format is functional. A digest of the protocol:
as §1

For series [8], the target named is T1, Peroxisome proliferator-activated receptor gamma. Kind of series: Full agonist activity at PPARgamma in mouse 3T3L1 preadipocytes assessed as increase in insulin induced adipocyte differentiation by measuring triglyceride accumulation at 1 to 10 uM after 9 days by Oil-Red O staining based assay relative to control. The format is cell-based. As to conditions: 216 h.

This is an account of results in ChEMBL document CHEMBL3870322, “New telmisartan-derived PPARγ agonists: Impact of the 3D-binding mode on the pharmacological profile” (Eur J Med Chem, 2016).

Calls of active or inactive are those of the source. The rule behind the calls is not given here.

As a reminder, the EC50 is the concentration needed to bring the measured effect to its halfway point. In the case of `CCCCCCc1nc2ccccc2n1Cc1ccc(-c2ccccc2C(N)=O)cc1`, in series [1], the inhibition at 72 h, 50 µM came to 92.8%. In series [2], the inhibition of growth at 50 µM came out at 78.5%. Moreover, the outcome in series [3] was Active. The compound also displayed a %max in series [4] of 37.8%. In [5], this compound registered an EC50 of 3.06 µM.

On to `CCCC1Sc2ccccc2N1Cc1ccc(-c2ccccc2C(N)=O)cc1` (stereo not given), for which the inhibition at 72 h, 50 µM in [1] was found to be 69.2%. Further, the inhibition of growth at 50 µM in series [2] came out at 79%. Besides, the %max in [6] was 33.1%.

Consider `CCCc1cc2ccccc2n1Cc1ccc(-c2ccccc2C(N)=O)cc1`, for which, in series [2], the inhibition of growth at 50 µM was in the range of 27.4 to 54.1%. The compound further showed a %max in series [4] of 11%.

With `CCCc1nc2ccccc2n1Cc1ccc(-c2ccc(C(=O)O)cc2)cc1`, in series [1], the “growth inhibition (GI)” value is given as “Non-Toxic”. The %max in series [4] turned out to be 84.1%. This compound also yielded an EC50 in [5] of 1.88 µM. Also, the “fold change (FC)” value with 3T3-L1 is reported as 1.2.

Consider `CCCc1nc2ccccc2n1Cc1ccc(-c2ccccc2C#N)cc1`, for which, in series [1], the inhibition at 72 h, 50 µM came to 61.9%. The inhibition of growth at 50 µM in series [2] was 61.9%. Moreover, the %max in series [4] amounted to 51.3%. Also, it took 5.01 µM to reach a half-maximal effect in [5] (EC50).

As for `CCCc1nc2c(C)cc(-c3nc4ccccc4n3C)cc2n1Cc1ccc(-c2ccccc2C(=O)O)cc1` [TELMISARTAN], in series [7], the “fold change (FC)” value is on record as 2. Besides, the “growth inhibition (GI)” value in series [1] is on record as “Non-Toxic”. Further, in series [4], the %max came out at 50.9%. Also, in [5], the EC50 turned out to be 4.71 µM.

On to `CCCCCc1nc2ccccc2n1Cc1ccc(-c2ccccc2C(N)=O)cc1`, for which the “growth inhibition (GI)” value in series [1] is on record as “Toxic”. For the same compound, the “growth inhibition (GI)” value in the series with LNCaP was “Active”. The result in series [3] was Active. The compound further displayed a %max in series [4] of 16.2%. This compound also registered an EC50 in series [5] of 3.9 µM.

As for `CCCC1Sc2ccccc2N1Cc1ccc(-c2ccccc2C(=O)O)cc1` (stereo not given), the “fold change (FC)” value in series [7] is greater than 3. In addition, in series [1], the “growth inhibition (GI)” value was “Non-Toxic”. Moreover, the %max in [4] was 57.4%. Moreover, the response in [5] was half-maximal at 1.05 µM (EC50).

Regarding `CCCCCc1nc2ccccc2n1Cc1ccc(-c2ccccc2C(=O)O)cc1`, the “growth inhibition (GI)” value in series [1] is “Non-Toxic”. In addition, in series [8], the result was Active. In series [4], the %max came to 55.4%. For the same compound, it took 0.4 µM to reach a half-maximal effect in [5] (EC50).

In the case of `CCCCCCCc1nc2ccccc2n1Cc1ccc(-c2ccccc2C(N)=O)cc1`, the “growth inhibition (GI)” value in [1] is reported as “Toxic”. Also, the “growth inhibition (GI)” value in the series on LNCaP is “Active”. Moreover, the result in [3] was Active. In addition, in series [4], the %max is 32.8%. In series [5], this compound had an EC50 of 0.84 µM.

On to `CCCc1nc2ccccc2n1Cc1ccc(-c2ccccc2C(N)=O)cc1`, for which, in [1], the inhibition at 72 h, 50 µM was 33%. Besides, the inhibition of growth at 50 µM in series [2] was 33%. The %max in series [4] amounted to 21.1%. This compound also registered an EC50 in [5] of 3.15 µM.

In the case of `CCCc1nc2ccccc2n1Cc1ccc(-c2ccccc2C(=O)O)cc1`, the “growth inhibition (GI)” value in series [1] is recorded as “Non-Toxic”. Besides, in series [4], the %max was 49.6%. The compound further yielded an EC50 in series [5] of 4.17 to 4.19 µM. Further, in the series with 3T3-L1, the “fold change (FC)” value was found to be 3.2.

In the case of `CCCCCCCc1nc2ccccc2n1Cc1ccc(-c2ccccc2C(=O)O)cc1`, the “growth inhibition (GI)” value in series [1] is “Non-Toxic”. The result in series [8] was Active. The compound further returned a %max in series [4] of 82.5%. This compound showed an EC50 in [5] of 0.17 µM.

`CCc1ccc(CCOc2ccc(CC3SC(=O)NC3=O)cc2)nc1` (stereo not given) [PIOGLITAZONE]: the “growth inhibition (GI)” value in series [1] is on record as “Non-Toxic”. The inhibition of growth at 50 µM in series [2] is 55.8%.

For `CCCc1nc2ccccc2n1Cc1ccc(-c2cccc(C(=O)O)c2)cc1`, in series [1], the “growth inhibition (GI)” value is “Non-Toxic”. For the same compound, the %max in series [4] was determined as 44.7%. This compound gave a 50% effective concentration (EC50) in series [5] of 6.24 µM. Also, the “fold change (FC)” value with 3T3-L1 came out at 2.5.

On to `CCCc1cc2ccccc2n1Cc1ccc(-c2ccccc2C(=O)O)cc1`, for which the “fold change (FC)” value in series [7] is greater than 3. Besides, the inhibition of growth at 50 µM in series [2] lay in the range of 27.4 to 54.1%. This compound also returned a %max in [4] of 40%. This compound also came in with a concentration giving a half-maximal response (EC50) in series [5] of 1.86 µM.

For `CCCc1cc2ccccc2n1Cc1ccc(-c2ccccc2C#N)cc1`, the inhibition at 72 h, 50 µM in series [1] is 36.8%. Besides, in [2], the inhibition of growth at 50 µM lay within 27.4 to 54.1%. In series [4], this compound yielded a %max of 21.7%. Also, the EC50 in series [5] stood at 8.03 µM.

As for `CCCCCCc1nc2ccccc2n1Cc1ccc(-c2ccccc2C(=O)O)cc1`, in series [1], the “growth inhibition (GI)” value is reported as “Non-Toxic”. In series [8], the result was Active. Besides, the %max in [4] stood at 75%. Moreover, the EC50 in series [5] is 0.21 µM.
